For two compounds, inhibition, IC50 and Activity results are on record in ChEMBL document CHEMBL4342471, “Discovery of Thieno[2,3-d]pyrimidine-Based Hydroxamic Acid Derivatives as Bromodomain-Containing Protein 4/Histone Deacetylase Dual Inhibitors Induce Autophagic Cell Death in Colorectal Carcinoma Cells” (J Med Chem, 2020).

Calls of active or inactive are those of the source. No cut-off for these calls is given here.

Experiment [1] deals with T1, Bromodomain-containing protein 4 (Homo sapiens, UniProt O60885). The experiment is described as follows: Inhibition of BRD4 in human HCT116 cells assessed as induction of autophagy by measuring LC3-I cleavage to LC3-II at 2 uM measured after 24 hrs by Western blot analysis. The experiment is classed as cell-based. The procedure, abridged:
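HCT-116 cells were treated for 24 hours with 0.5 μM, 2.0 μM or 10 μM agents. LC3 (LC3-I to LC3-II conversion) and p62 were then detected by western blot.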
On the technique in general: In western blotting, separated proteins are transferred to a membrane and probed.

The target in experiment [2] is T1, Bromodomain-containing protein 4. In words: Inhibition of GST-tagged BRD4 bromodomain (unknown origin) using biotinylated histone H4KAc peptide (1 to 21 residues) as substrate by HTRF assay. For orientation: Time-resolved FRET reads energy transfer from a long-lived donor to a nearby acceptor.
Experiment [3] shares this target. The experiment is described as follows: Inhibition of BRD4 in human HCT116 cells assessed as activation of IL6-JAK-STAT signaling pathway by measuring increase in IL6 mRNA level at 2 uM after 24 hrs by RT-PCR analysis. The format is cell-based. Summed up:
(§1)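 HCT-116 cells were incubated for 24 hours with the test agents at 0.5, 2.0 or 10 μM. IL6, OSM, LIF and CTF1 mRNA levels were then measured.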

Experiment [4] shares this target. In words: Inhibition of BRD4 in human HCT116 cells assessed as induction of autophagy by measuring p62 degradation at 2 uM measured after 24 hrs by Western blot analysis. The experiment is classed as cell-based. Summed up: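 HCT-116 cells incubated 24 h with test agent at 2.0 µM, alongside 0.5 µM and 10 µM comparator treatments; LC3 and p62 protein detected by western blot.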

Experiment [5] relates to HCT-116. The experiment is described as follows: Antiproliferative activity against human HCT116 cells assessed as reduction in cell viability measured after 24 to 48 hrs by MTT assay. The experiment is classed as functional, cell-based. (In general: Tetrazolium assays rely on reduction of a dye to a coloured formazan, in cell work by metabolically active cells.)
The target in experiment [6] is T1, Bromodomain-containing protein 4. The experiment is described as follows: Inhibition of BRD4 in human HCT116 cells assessed as activation of IL6-JAK-STAT signaling pathway by measuring increase in CTF1 mRNA level at 2 uM after 24 hrs by RT-PCR analysis. The format is cell-based. Summed up:
as §1

For experiment [7] the target is unchanged. In words: Inhibition of BRD4 in human HCT116 cells assessed as activation of IL6-JAK-STAT signaling pathway by measuring increase in LIF mRNA level at 2 uM after 24 hrs by RT-PCR analysis. The format is cell-based. Summed up:
as §1

For experiment [8], the system named is Mus musculus. The experiment is described as follows: Induction of autophagy in BALB/cAnNCrl mouse xenografted with human HCT116 cells assessed as increase in LC3-II level in tumor tissue at 30 mg/kg, po administered on day 1 to day 19 measured on day 19 by immunohistochemical analysis. The format is functional, organism-based. Summed up:
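HCT-116 xenograft mice were dosed orally at 15 or 30 mg/kg, or 30 mg/kg for reference agents, for 19 days, with vehicle or saline controls. Tumor sections were stained for Ki-67, c-Myc, Ac-H3, BRD4, LC3-II, LIFR and p-STAT3 by immunohistochemistry, and TUNEL staining was used as the apoptosis marker.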

Experiment [9] concerns the target T1, Bromodomain-containing protein 4. The experiment is described as follows: Inhibition of BRD4 in human HCT116 cells assessed as activation of IL6-JAK-STAT signaling pathway by measuring increase in OSM mRNA level at 2 uM after 24 hrs by RT-PCR analysis. The format is cell-based. The procedure, abridged:
as §1

Experiment [10] relates to HCT-116. The experiment is described as follows: Effect on histone H3 expression level in human HCT116 cells measured after 24 hrs by Western blot analysis. The experiment is classed as functional, cell-based.
Experiment [11] relates to SW-620. The experiment is described as follows: Antiproliferative activity against human SW620 cells assessed as reduction in cell viability measured after 24 to 48 hrs by MTT assay. The experiment is classed as functional, cell-based.
Experiment [12] has as its system HCT-116. The experiment is described as follows: Decrease in BRD4 expression in human HCT116 cells incubated for 24 hrs by western blot analysis. The format is functional, cell-based.
In experiment [13] the test system is DLD-1. In words: Antiproliferative activity against human DLD1 cells assessed as reduction in cell viability measured after 24 to 48 hrs by MTT assay. The format is functional, cell-based.

`Cc1cc(-c2nc3sc4c(c3c(=O)[nH]2)CCN(C)C4)cc(C)c1O`: the inhibition entry in experiment [1] and in experiment [4] was “Active” in each case. Moreover, the IC50 in experiment [2] was determined as 0.85 µM; in experiment [5], 1.33 µM. The inhibition entry in experiment [3], in experiment [6], in experiment [7] and in experiment [9] was “inactive” throughout. For the same compound, the outcome in experiment [8] was Active.
Regarding `COc1cc(OC)c2c(=O)[nH]c(-c3cc(C)c(OCCO)c(C)c3)nc2c1` [APABETALONE], in experiment [10], the result was inactive. Moreover, the figures for the IC50 in [11], in experiment [5] and in experiment [13] were > 10 µM, 12.8 µM and > 10 µM, respectively. Moreover, the inhibition result in experiment [12] was “Active”.

Usually IC50 stands for the midpoint of a concentration-inhibition curve.
